According to ChEMBL document CHEMBL1146556, “Acetophenone derivatives from Acronychia pedunculata” (J Nat Prod, 2003):

How the values were obtained:
Tyrosinase = target: T1, Tyrosinase (Homo sapiens, UniProt P14679); assay: Inhibition of tyrosinase
T1 sequence (P14679 whole entry): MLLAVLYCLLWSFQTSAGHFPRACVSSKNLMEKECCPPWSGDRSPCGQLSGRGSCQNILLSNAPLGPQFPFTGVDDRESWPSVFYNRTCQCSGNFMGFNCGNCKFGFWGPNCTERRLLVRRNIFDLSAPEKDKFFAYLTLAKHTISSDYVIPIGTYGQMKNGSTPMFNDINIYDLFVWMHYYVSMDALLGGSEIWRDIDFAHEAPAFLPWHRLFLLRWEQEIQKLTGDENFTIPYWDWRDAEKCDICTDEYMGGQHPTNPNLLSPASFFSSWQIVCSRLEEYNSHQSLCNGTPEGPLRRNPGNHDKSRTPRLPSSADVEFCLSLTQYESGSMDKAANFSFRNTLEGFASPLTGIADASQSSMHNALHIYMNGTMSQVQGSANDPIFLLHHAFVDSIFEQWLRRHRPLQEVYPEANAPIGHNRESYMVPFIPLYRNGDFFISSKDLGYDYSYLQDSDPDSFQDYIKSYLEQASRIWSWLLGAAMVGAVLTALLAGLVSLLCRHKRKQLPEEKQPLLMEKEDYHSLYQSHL

[1] = system: Radical scavenging activity; assay: Antioxidant activity assessed as DPPH radical scavenging activity after 30 mins; type: functional
How it was run: (§1)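 Radical scavenging was read as percent inhibition after a 30 min incubation.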

[2] = target: T2, Tyrosinase (Homo sapiens) (UniProt P14679); assay: Inhibition of tyrosinase at 500 uM
T2 sequence (whole entry): T1 sequence (P14679 whole entry)

[3] = system: Radical scavenging activity; assay: Antioxidant activity assessed as DPPH radical scavenging activity at 500 uM after 30 mins; type: functional; how it was run: as §1

Compound `COc1c(CC=C(C)C)c(O)c([C@H](CC(C)C)c2c(O)c(CC=C(C)C)c(O)c(C(C)=O)c2O)c(O)c1C(C)=O` [ACROVESTONE] has an IC50 (Tyrosinase) of 333 µM and an IC50 [1] of 493 µM.
`COc1c(CC=C(C)C)c(O)c(C=O)c(O)c1C(C)=O` showed an inhibition [2] of 11.8% and an inhibition [3] of 3.1%.
`C=C(C)C(O)Cc1c(O)cc(O)c(C(C)=O)c1OC` (stereo not drawn) was tested, and the inhibition [2] was 8.1% and the inhibition [3] was 10.3%.
`COc1c(CC=C(C)C)c2c(c(O)c1C(C)=O)C[C@H](C(C)(C)O)O2` showed an inhibition [2] of 6.5% and an inhibition [3] of 5.3%.
Compound `COc1c(CC=C(C)C)c(O)c(C(=O)CC(C)C)c(O)c1C(C)=O` has an inhibition [2] of 16.8% and an inhibition [3] of 8.3%.
In the case of VITAMIN E, the IC50 [1] is reported as 8.3 µM.
Compound `COc1c(CC=C(C)C)c2c(c(O)c1C(C)=O)C=CC(C)(C)O2` has an inhibition [2] of 2.5% and an inhibition [3] of 2.9%.
